The values below come from ChEMBL document CHEMBL3352173, “Optimization of pyrrolamide topoisomerase II inhibitors toward identification of an antibacterial clinical candidate (AZD5099)” (J Med Chem, 2014).

One series relates to Haemophilus influenzae. Description: Antimicrobial activity against Haemophilus influenzae by broth microdilution/CLSI method. The class given is functional. The settings on record: Haemophilus influenzae; read-out: MIC. (In broth dilution the organism is exposed to a series of concentrations in liquid medium.)
A further series has as its target DNA gyrase subunit B (Staphylococcus aureus, UniProt P0A0K8). Description: Inhibition of ATPase activity of Staphylococcus aureus GyrB. Put shortly: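 IC50 was determined against S. aureus GyrB in the routine screening assay. The enzyme concentration limits resolution below 10 nM.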
Another series has as its system Streptococcus pneumoniae. Description: Antibacterial activity against Streptococcus pneumoniae by broth microdilution/CLSI method. The class given is functional. The settings on record: Streptococcus pneumoniae; read-out: MIC.
Series [1] deals with Staphylococcus aureus. Description: Antimicrobial activity against methicillin-sensitive Staphylococcus aureus by broth microdilution/CLSI method. It counts as functional. As to conditions: Staphylococcus aureus; read-out: MIC.
The subject of series [2] is Staphylococcus aureus. Nature of the series: Antimicrobial activity against methicillin, quinolone-resistant Staphylococcus aureus by broth microdilution/CLSI method. The class given is functional. The settings on record: Staphylococcus aureus; read-out: MIC.
The subject of another series is Moraxella catarrhalis. Nature of the series: Antimicrobial activity against Moraxella catarrhalis by broth microdilution/CLSI method. The class given is functional. The settings on record: Moraxella catarrhalis; read-out: MIC.
Series [3] relates to Escherichia coli. Nature of the series: Antimicrobial activity against wild-type Escherichia coli Eco523 by broth microdilution/CLSI method. The class given is functional. As to conditions: Escherichia coli, Eco523; read-out: MIC.
Series [4] deals with Escherichia coli. Nature of the series: Antimicrobial activity against Escherichia coli tolC- by broth microdilution/CLSI method. It counts as functional. As to conditions: Escherichia coli; read-out: MIC.
The next series has as its system Streptococcus pyogenes. Description: Antimicrobial activity against Streptococcus pyogenes by broth microdilution/CLSI method. It counts as functional.
Series [5] is described as follows: Octanol-phosphate buffer distribution coefficient, log D of the compound at pH 7.4 by shake flask method. The class given is physicochemical.
Series [6] is described as follows: Percentage unbound in human plasma. It counts as ADME, cell-free.
A short description of series [7]: Solubility of the compound. It counts as physicochemical.

pIC50: −log10 of the molar value. ≈ marks a conversion by molar mass, not a printed value.

Sequence of DNA gyrase subunit B (P0A0K8 whole entry): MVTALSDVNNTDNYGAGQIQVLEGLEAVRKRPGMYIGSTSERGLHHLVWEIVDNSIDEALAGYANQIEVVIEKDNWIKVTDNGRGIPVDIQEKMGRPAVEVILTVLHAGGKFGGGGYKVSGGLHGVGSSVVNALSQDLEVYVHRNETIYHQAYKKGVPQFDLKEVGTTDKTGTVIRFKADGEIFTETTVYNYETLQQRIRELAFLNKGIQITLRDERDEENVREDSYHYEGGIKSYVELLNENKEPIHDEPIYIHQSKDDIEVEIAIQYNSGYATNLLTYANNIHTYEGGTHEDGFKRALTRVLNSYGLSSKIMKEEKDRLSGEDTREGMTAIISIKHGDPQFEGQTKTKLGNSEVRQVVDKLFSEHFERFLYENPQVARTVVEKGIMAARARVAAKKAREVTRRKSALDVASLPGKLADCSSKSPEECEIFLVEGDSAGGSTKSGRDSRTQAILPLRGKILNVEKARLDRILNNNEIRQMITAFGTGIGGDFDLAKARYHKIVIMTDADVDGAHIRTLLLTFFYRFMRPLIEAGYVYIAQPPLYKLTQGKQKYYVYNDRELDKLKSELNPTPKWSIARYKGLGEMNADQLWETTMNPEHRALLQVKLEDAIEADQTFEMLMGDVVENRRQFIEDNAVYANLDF

Regarding `CO[C@H]1CN(c2ncc(C(=O)O)s2)CC[C@@H]1NC(=O)c1[nH]c(C)c(Cl)c1Cl`, the MIC with Haemophilus influenzae is more than 64 µg/mL; with Streptococcus pneumoniae it was 64 µg/mL (≈ 148 µM); in the series on Staphylococcus aureus [1], more than 64 µg/mL; in the series on Staphylococcus aureus [2], more than 64 µg/mL; in the series with Moraxella catarrhalis it was 64 µg/mL (≈ 148 µM); in the series with Escherichia coli [3], more than 64 µg/mL. Also, in the series with Escherichia coli [4], the MIC was 64 µg/mL (≈ 148 µM). Besides, the negative-log IC50 (pIC50) (as a rule, the IC50 on a negative log10 scale, so that one unit is a factor of ten) on DNA gyrase subunit B is 5.19.

For `Cc1[nH]c(C(=O)N[C@@H]2CCN(c3ncc(C(=O)O)s3)CC23OCC2(CC2)CO3)c(Cl)c1Cl`, the MIC in the series on Haemophilus influenzae is 0.13 µg/mL (≈ 0.259 µM); with Streptococcus pneumoniae, less than 0.063 µg/mL; with Streptococcus pyogenes it was less than 0.063 µg/mL; with Staphylococcus aureus [1], 0.5 µg/mL (≈ 0.997 µM); in the series on Staphylococcus aureus [2] it was 0.5 µg/mL (≈ 0.997 µM); with Moraxella catarrhalis it was less than 0.063 µg/mL. In addition, the MIC in the series with Escherichia coli [3] was more than 64 µg/mL; in the series on Escherichia coli [4], 1 µg/mL (≈ 1.99 µM). For the same molecule, the negative-log IC50 (pIC50) against DNA gyrase subunit B is more than 8.00. The log distribution coefficient (logD) (usually the decadic logarithm of the distribution of all forms, ionised or not, between an organic phase and buffer at a given pH) in [5] is 0.88. The unbound share (fraction unbound) (as a rule, the share of the substance not bound to proteins or other matrix) in [6] is 0.012. Moreover, in series [7], the solubility (in general, the concentration that dissolves in the medium under given conditions) is more than 1000 µM.

Take `COCCO[C@H]1CN(c2ncc(C(=O)O)s2)CC[C@H]1NC(=O)c1[nH]c(C)c(Cl)c1Cl` (racemic): the MIC in the series on Haemophilus influenzae is 8 µg/mL (≈ 16.8 µM); in the series with Streptococcus pneumoniae, 0.5 µg/mL (≈ 1.05 µM); with Staphylococcus aureus [1], more than 8 µg/mL; in the series on Moraxella catarrhalis, 1 µg/mL (≈ 2.09 µM); in the series on Escherichia coli [3], more than 8 µg/mL; in the series on Escherichia coli [4], 2 µg/mL (≈ 4.19 µM). At DNA gyrase subunit B, this molecule had a pIC50 of more than 8.00. In series [5], the logD was 0.06. This molecule displayed a fraction unbound in [6] of 0.094.

In the case of `Cc1[nH]c(C(=O)N[C@@H]2CCN(c3ncc(C(=O)O)s3)C[C@@H]2O)c(Cl)c1Cl` (racemic), the MIC in the series on Haemophilus influenzae is 1 µg/mL (≈ 2.38 µM); in the series on Streptococcus pneumoniae it was 0.5 µg/mL (≈ 1.19 µM); in the series with Staphylococcus aureus [1], 16 µg/mL (≈ 38.2 µM); in the series with Staphylococcus aureus [2], 16 µg/mL (≈ 38.2 µM); in the series on Moraxella catarrhalis, 4 µg/mL (≈ 9.54 µM); in the series on Escherichia coli [3] it was more than 64 µg/mL. Further, the MIC with Escherichia coli [4] came to 1 µg/mL (≈ 2.38 µM). Also, the pIC50 on DNA gyrase subunit B was 7.80. Moreover, the logD in series [5] was -0.67.

As to `CS[C@H]1CN(c2ncc(C(=O)O)s2)CC[C@H]1NC(=O)c1[nH]c(C)c(Cl)c1Cl` (racemic), the MIC is 0.13 µg/mL (≈ 0.289 µM) in the series with Haemophilus influenzae; 0.016 µg/mL (≈ 0.0356 µM) in the series on Streptococcus pneumoniae; 0.016 µg/mL (≈ 0.0356 µM) in the series on Streptococcus pyogenes; 0.13 µg/mL (≈ 0.289 µM) in the series with Staphylococcus aureus [1]; 0.25 µg/mL (≈ 0.556 µM) in the series on Staphylococcus aureus [2]; less than 0.008 µg/mL with Moraxella catarrhalis. In addition, the results for the MIC in the series on Escherichia coli [3] and in the series with Escherichia coli [4] were more than 8 µg/mL and 0.25 µg/mL (≈ 0.556 µM), respectively. Also, the pIC50 against DNA gyrase subunit B is more than 8.00. The same molecule showed a logD in series [5] of 0.72. This molecule also came in with a fraction unbound in series [6] of 0.015. Also, the solubility in series [7] was more than 1000 µM.

As to `CCO[C@H]1CN(c2ncc(C(=O)O)s2)CC[C@H]1NC(=O)c1[nH]c(C)c(Cl)c1Cl` (racemic), the MIC in the series on Haemophilus influenzae is 2 µg/mL (≈ 4.47 µM); in the series on Streptococcus pneumoniae, 0.031 µg/mL (≈ 0.0693 µM); in the series with Staphylococcus aureus [1], 1 µg/mL (≈ 2.24 µM); in the series on Staphylococcus aureus [2], 2 µg/mL (≈ 4.47 µM); in the series on Moraxella catarrhalis it was 0.13 µg/mL (≈ 0.291 µM); in the series on Escherichia coli [3], more than 8 µg/mL. The MIC with Escherichia coli [4] stood at 1 µg/mL (≈ 2.24 µM). In addition, the pIC50 against DNA gyrase subunit B is more than 8.00. This molecule also registered a logD in [5] of 0.67. The unbound share (fraction unbound) in series [6] is 0.031.

With `CO[C@@H]1CN(c2ncc(C(=O)O)s2)CC[C@@H]1NC(=O)c1[nH]c(C)c(Cl)c1Cl`, the MIC is 16 µg/mL (≈ 36.9 µM) with Haemophilus influenzae; 1 µg/mL (≈ 2.31 µM) with Streptococcus pneumoniae; 32 µg/mL (≈ 73.8 µM) with Staphylococcus aureus [1]; 32 µg/mL (≈ 73.8 µM) in the series with Staphylococcus aureus [2]; 2 µg/mL (≈ 4.62 µM) in the series on Moraxella catarrhalis; more than 64 µg/mL in the series on Escherichia coli [3]. In addition, the MIC in the series with Escherichia coli [4] came to 8 µg/mL (≈ 18.5 µM). Further, the pIC50 at DNA gyrase subunit B was 6.85.

Take `Cc1[nH]c(C(=O)N[C@@H]2CCN(c3ncc(C(=O)O)s3)CC23OCC(C)(C)CO3)c(Cl)c1Cl`: the MIC in the series with Haemophilus influenzae is 0.25 µg/mL (≈ 0.497 µM); with Streptococcus pneumoniae, less than 0.063 µg/mL; in the series with Streptococcus pyogenes it was less than 0.063 µg/mL; in the series on Staphylococcus aureus [1], 0.5 µg/mL (≈ 0.993 µM); with Staphylococcus aureus [2], 0.5 µg/mL (≈ 0.993 µM); in the series with Moraxella catarrhalis, less than 0.063 µg/mL. Moreover, the MIC was more than 64 µg/mL with Escherichia coli [3] and 1 µg/mL (≈ 1.99 µM) in the series on Escherichia coli [4]. Besides, the pIC50 at DNA gyrase subunit B is more than 8.00. This molecule also had a logD in series [5] of 1.07. In series [6], the unbound share (fraction unbound) stood at 0.02. For the same molecule, the solubility in series [7] is more than 1000 µM.

As to `COC[C@H]1CN(c2ncc(C(=O)O)s2)CC[C@H]1NC(=O)c1[nH]c(C)c(Cl)c1Cl` (racemic), the MIC in the series with Haemophilus influenzae is more than 8 µg/mL; in the series on Streptococcus pneumoniae it was 4 µg/mL (≈ 8.94 µM); in the series with Staphylococcus aureus [1] it was more than 8 µg/mL; in the series with Moraxella catarrhalis, 2 µg/mL (≈ 4.47 µM); in the series with Escherichia coli [3] it was more than 8 µg/mL; with Escherichia coli [4] it was 1 µg/mL (≈ 2.24 µM). In addition, the pIC50 at DNA gyrase subunit B is 7.27. The pH-dependent lipophilicity (logD) in series [5] came to 0.06. In series [6], this molecule showed an unbound share (fraction unbound) of 0.052.
